The text below walks through data of article PMC3947039 (ACS chemical biology, 2013).

One may read the Ki as the dissociation constant of the complex between target and ligand, obtained from inhibition or displacement.

Test [1] relates to MMP-7. Conditions: at 250 μM; cited from earlier work.
Test [2] deals with db/db mice. Briefly: Excisional diabetic wound-healing model, topical treatment. The format is in vivo, mouse. The gist of the method:
(§1)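 Test compound dissolved in saline at 5.0 mg mL−1 as the dosing solution; saline vehicle; both filter-sterilised. Applied topically to excisional wounds in db/db or wild-type mice. Wound healing scored on days 1, 3, 7, 10 and 14, with n = 35, 28, 21, 14 and 7 mice on those days. Results given as mean ± SD, with treated versus vehicle compared statistically.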

Test [3] has as its system MMP-19. Particulars: at 30 μM; cited from earlier work.
Test [4] deals with ADAM17. Conditions: read-out: Ki ADAM17; competitive; cited from earlier work.
In test [5] the target is MMP-9 (Mus musculus, UniProt P41245). Briefly: In-situ zymography with DQ-gel in diabetic wound tissues. It counts as in vivo. Particulars: db/db mice, versus vehicle. The gist of the method:
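db/db wounds were treated topically with the test compound or vehicle. Wound sections were incubated with the fluorogenic MMP gelatin substrate DQ-gel to localise MMP activity in situ. Nuclei were counterstained with DAPI, and the green fluorescence was imaged merged with the DAPI signal.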

Test [6] concerns apoptotic cells in wounds of diabetic mice. Briefly: TUNEL apoptosis detection in diabetic wound tissues. Particulars: versus vehicle. The format is in vivo, mouse.
In test [7] the test system is ADAM9. Conditions: at 20 μM; cited from earlier work.
Test [8] has as its system wild-type mice. The experiment in a line: H&E staining of wounds, re-epithelialization, wild-type mice. The format is in vivo, mouse. Conditions: topical, day 14. In short, it runs like this:
(§2)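 Wounds were treated topically with the test compound in saline, or with saline vehicle alone. Wounds were imaged at a common scale. Day-14 wound tissue was H&E stained, and the re-epithelialized region was traced on the sections.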

Test [9] deals with ADAM10. Particulars: at 20 μM; cited from earlier work.
In test [10] the test system is wild-type mice. Briefly: Excisional wound-healing model in wild-type mice, topical treatment. It counts as in vivo, mouse. The gist of the method: as §1
Test [11] concerns db/db mice. The experiment in a line: H&E staining of wounds, re-epithelialization, db/db mice. Conditions: topical, day 14. It counts as in vivo, mouse. In short, it runs like this:
as §2

In test [12] the test system is MMP-1. Conditions: at 250 μM; cited from earlier work.
In test [13] the test system is non-diabetic wounds in pigs. Particulars: cited from earlier work.
Test [14] concerns non-diabetic wounds in humans. Conditions: cited from earlier work.
Test [15] relates to non-diabetic wounds in rats. Conditions: cited from earlier work.

Chain of MMP-9 (P41245 108-730): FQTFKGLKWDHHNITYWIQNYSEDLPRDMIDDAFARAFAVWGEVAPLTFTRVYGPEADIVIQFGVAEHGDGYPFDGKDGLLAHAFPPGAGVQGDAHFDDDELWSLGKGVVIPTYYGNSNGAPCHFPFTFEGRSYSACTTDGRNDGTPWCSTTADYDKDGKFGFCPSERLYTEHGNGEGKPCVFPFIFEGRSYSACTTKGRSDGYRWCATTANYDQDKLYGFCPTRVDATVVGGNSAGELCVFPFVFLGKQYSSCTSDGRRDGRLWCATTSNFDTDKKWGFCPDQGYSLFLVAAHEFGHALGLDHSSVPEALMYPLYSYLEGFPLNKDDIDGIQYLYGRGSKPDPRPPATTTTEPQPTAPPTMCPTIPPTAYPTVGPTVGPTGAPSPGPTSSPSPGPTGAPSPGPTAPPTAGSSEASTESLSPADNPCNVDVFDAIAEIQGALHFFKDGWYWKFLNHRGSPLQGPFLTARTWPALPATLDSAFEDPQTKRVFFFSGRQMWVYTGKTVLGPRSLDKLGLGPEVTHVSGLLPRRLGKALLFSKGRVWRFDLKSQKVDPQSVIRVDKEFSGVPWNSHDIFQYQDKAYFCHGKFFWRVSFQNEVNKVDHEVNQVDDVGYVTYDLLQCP

Regarding `Nc1ccc(Oc2ccc(S(=O)(=O)CC3CS3)cc2)cc1` (stereo not shown) [ND-322], the “inhibition of MMP-7” value in test [1] is 16%. Besides, the “wound healing as a percentage of the initial wound area” value was 70 ± 16% in test [2] (day 10, mean ± SD); 92 ± 4% in [2] (day 14, mean ± SD); 62 ± 19% in test [10] (day 7, mean ± SD); 82 ± 11% in test [10] (day 10, mean ± SD); 96 ± 4% in [10] (day 14, mean ± SD). Further, the “wound healing, difference versus vehicle-treated” value in test [2] (days 1, 3 and 7, p > 0.2) is “not statistically significant”. In addition, the “inhibition of MMP-19” value in test [3] is listed as 9%. For the same compound, the Ki in test [4] was 15.7 ± 2 µM. Besides, in test [5], the “gelatinase activity (due to MMP-9) in wound tissues” value is given as “significantly decreased”. In addition, the “apoptosis in wound tissues (TUNEL)” value in [6] was “significantly decreased”. Further, the “inhibition of ADAM9” value in [7] was 30%. Also, the “re-epithelialization (H&E staining)” value in test [8] and in [11] was “complete re-epithelialization” each time. Also, the “inhibition of ADAM10” value in test [9] is recorded as 21%. The “inhibition of MMP-1” value in test [12] is 10%.

On to `CNC(=O)[C@H](Cc1c[nH]c2ccccc12)NC(=O)[C@@H](CC(=O)NO)CC(C)C` [ilomastat], for which the epithelialization result in [13], in test [14] and in test [15] was “diminished epithelialization” in each case. For the same compound, the wound closure result in test [13], in test [14] and in test [15] was “delayed wound closure” in each case.
